From ChEMBL document CHEMBL4261600 (Eur J Med Chem, 2018) come the findings set out here.

A value given as a limit tells only on which side of the number the result lay.

For one test, the species on record is Homo sapiens. The test is described as follows: Selectivity ratio of IC50 for recombinant GST-tagged human CDK3/cyclin E1 to IC50 for recombinant full length His-tagged human CDK9/CyclinT1.
Test [1] relates to Epidermal growth factor receptor (Homo sapiens), P00533 [L858R]. Description: Binding affinity to human partial length EGFR L858R mutant (R669 to V1011 residues) expressed in bacterial expression system assessed as remaining unbound target protein level at 1000 nM by Kinomescan method relative to control. The procedure, abridged:
(§1)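 KINOMEscan competition-binding profiling across the panel of 468 kinases and mutants, with inhibitor tested at 1 μM. Binding is expressed as percent of control, with DMSO as the reference control.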

Test [2] deals with SNF-related serine/threonine-protein kinase (Homo sapiens) (UniProt Q9NRH2). The test is described as follows: Binding affinity to wild-type human partial length SNRK (M1 to E339 residues) expressed in mammalian expression system assessed as remaining unbound target protein level at 1000 nM by Kinomescan method relative to control.
SNF-related serine/threonine-protein kinase (Homo sapiens), sequence (Q9NRH2 whole entry, the tested form may be a part): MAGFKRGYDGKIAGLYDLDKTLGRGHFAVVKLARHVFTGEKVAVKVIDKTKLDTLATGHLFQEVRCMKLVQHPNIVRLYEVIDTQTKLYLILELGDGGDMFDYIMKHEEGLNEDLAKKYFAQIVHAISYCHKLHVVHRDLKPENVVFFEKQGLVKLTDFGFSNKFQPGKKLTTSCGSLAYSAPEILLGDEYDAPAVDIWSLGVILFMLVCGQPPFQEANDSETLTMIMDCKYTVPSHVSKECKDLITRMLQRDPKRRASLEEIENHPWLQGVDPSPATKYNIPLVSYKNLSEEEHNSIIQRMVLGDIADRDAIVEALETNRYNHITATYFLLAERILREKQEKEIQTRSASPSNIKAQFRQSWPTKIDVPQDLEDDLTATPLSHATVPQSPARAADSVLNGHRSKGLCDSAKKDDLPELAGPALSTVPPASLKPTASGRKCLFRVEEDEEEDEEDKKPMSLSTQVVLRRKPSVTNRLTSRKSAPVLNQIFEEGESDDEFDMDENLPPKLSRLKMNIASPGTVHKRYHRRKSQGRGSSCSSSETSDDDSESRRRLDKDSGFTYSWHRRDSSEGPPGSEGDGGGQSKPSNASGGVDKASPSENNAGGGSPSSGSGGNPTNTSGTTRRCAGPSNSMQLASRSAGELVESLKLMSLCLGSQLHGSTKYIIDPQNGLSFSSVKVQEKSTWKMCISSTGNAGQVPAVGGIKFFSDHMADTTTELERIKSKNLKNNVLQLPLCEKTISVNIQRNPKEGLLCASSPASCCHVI
Test [3] addresses Tyrosine-protein kinase JAK1 (Homo sapiens) (UniProt P23458). Description: Binding affinity to wild-type human partial length JAK1 JH1 catalytic domain (V856 to K1154 residues) expressed in bacterial expression system assessed as remaining unbound target protein level at 1000 nM by Kinomescan method relative to control. The procedure, abridged: (§2)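 KINOMEscan binding panel of 468 kinases/mutants. Inhibitor was tested at a single concentration of 1 μM. Binding is reported as percent of control, defined relative to a DMSO control.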

For test [4], the target named is Serine/threonine-protein kinase RIO2 (Homo sapiens) (UniProt Q9BVS4). The test is described as follows: Binding affinity to wild-type human partial length RIOK2 (M1 to D313 residues) expressed in mammalian expression system assessed as remaining unbound target protein level at 1000 nM by Kinomescan method relative to control.
Serine/threonine-protein kinase RIO2 (Homo sapiens), sequence (Q9BVS4 whole entry, looked up, the tested form may be a part): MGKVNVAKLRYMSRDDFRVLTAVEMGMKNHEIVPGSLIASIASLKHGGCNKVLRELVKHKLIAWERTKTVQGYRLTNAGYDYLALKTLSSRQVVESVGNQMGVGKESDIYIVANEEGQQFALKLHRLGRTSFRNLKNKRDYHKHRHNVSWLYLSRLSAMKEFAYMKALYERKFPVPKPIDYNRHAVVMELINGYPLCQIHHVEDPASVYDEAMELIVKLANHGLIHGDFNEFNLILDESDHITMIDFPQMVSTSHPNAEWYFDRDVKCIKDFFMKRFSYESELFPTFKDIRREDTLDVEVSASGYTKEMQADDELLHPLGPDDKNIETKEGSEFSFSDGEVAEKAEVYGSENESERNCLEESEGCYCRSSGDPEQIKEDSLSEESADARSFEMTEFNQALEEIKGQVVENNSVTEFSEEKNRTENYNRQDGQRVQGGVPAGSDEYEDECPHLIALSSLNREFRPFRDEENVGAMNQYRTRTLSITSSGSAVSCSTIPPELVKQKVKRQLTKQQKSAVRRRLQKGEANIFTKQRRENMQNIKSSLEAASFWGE
Test [5] concerns the target Non-receptor tyrosine-protein kinase TYK2 (Homo sapiens) (UniProt P29597). The test is described as follows: Binding affinity to wild-type human partial length TYK2 JH1 catalytic domain (V877 to C1187 residues) expressed in mammalian expression system assessed as remaining unbound target protein level at 1000 nM by Kinomescan method relative to control.
For test [6], the target named is Ribosomal protein S6 kinase alpha-3 (Homo sapiens) (UniProt P51812). Description: Binding affinity to wild-type human partial length C-terminal RSK2 kinase domain 2 (V402 to S715 residues) expressed in mammalian expression system assessed as remaining unbound target protein level at 1000 nM by Kinomescan method relative to control. The procedure, abridged:
(§3)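 Profiled in a KINOMEscan binding panel with the inhibitor at a single concentration of 1 μM. Binding to each kinase was read out as percent of control, relative to a DMSO control. Strong binders were defined as those with a percent control value below 1.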

Test [7] addresses Serine/threonine-protein kinase pim-2 (Homo sapiens) (UniProt Q9P1W9). The test is described as follows: Binding affinity to wild-type human partial length PIM2 (M1 to E291 residues) expressed in bacterial expression system assessed as remaining unbound target protein level at 1000 nM by Kinomescan method relative to control.
The target in test [8] is SRSF protein kinase 1 (Homo sapiens) (UniProt Q96SB4). The test is described as follows: Binding affinity to wild-type human full length SRPK1 (M1 to S655 residues) expressed in bacterial expression system assessed as remaining unbound target protein level at 1000 nM by Kinomescan method relative to control. In a few lines: (§4)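 KINOMEscan competition binding profile across a panel of 468 kinases and mutants, with the inhibitor tested at a single concentration of 1 μM. Binding is reported as percent of control, meaning signal relative to a DMSO control.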
SRSF protein kinase 1 (Homo sapiens), sequence (Q96SB4 whole entry, the tested form may be a part): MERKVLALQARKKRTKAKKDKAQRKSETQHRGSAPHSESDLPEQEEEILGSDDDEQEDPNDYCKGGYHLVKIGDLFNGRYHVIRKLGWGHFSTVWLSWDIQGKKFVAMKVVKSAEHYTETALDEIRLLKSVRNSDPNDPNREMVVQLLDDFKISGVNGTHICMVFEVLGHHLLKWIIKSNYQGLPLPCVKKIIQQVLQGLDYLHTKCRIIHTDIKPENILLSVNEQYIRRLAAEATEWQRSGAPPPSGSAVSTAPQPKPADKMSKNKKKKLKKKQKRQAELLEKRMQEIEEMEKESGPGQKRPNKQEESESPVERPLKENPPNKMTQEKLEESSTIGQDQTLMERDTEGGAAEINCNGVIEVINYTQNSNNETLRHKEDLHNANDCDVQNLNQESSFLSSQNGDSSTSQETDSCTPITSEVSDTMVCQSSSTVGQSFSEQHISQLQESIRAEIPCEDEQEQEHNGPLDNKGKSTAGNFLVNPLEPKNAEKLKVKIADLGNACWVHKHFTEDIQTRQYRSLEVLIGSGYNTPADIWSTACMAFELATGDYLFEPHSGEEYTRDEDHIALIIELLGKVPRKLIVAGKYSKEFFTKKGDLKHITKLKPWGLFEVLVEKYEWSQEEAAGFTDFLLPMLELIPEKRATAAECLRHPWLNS

The target in test [9] is Citron Rho-interacting kinase (Homo sapiens) (UniProt O14578). The test is described as follows: Binding affinity to wild-type human partial length CIT (M68 to E432 residues) expressed in bacterial expression system assessed as remaining unbound target protein level at 1000 nM by Kinomescan method relative to control. The procedure, abridged: as §4
Test [10] deals with Interleukin-1 receptor-associated kinase 3 (Homo sapiens) (UniProt Q9Y616). The test is described as follows: Binding affinity to wild-type human partial length IRAK3 (V147 to E596 residues) expressed in bacterial expression system assessed as remaining unbound target protein level at 1000 nM by Kinomescan method relative to control.
Test [11] addresses Tyrosine-protein kinase Mer (Homo sapiens) (UniProt Q12866). Description: Binding affinity to wild-type human partial length MERTK (R557 to L884 residues) expressed in bacterial expression system assessed as remaining unbound target protein level at 1000 nM by Kinomescan method relative to control. The procedure, abridged:
as §2

Test [12] concerns the target Serine/threonine-protein kinase DCLK1 (Homo sapiens) (UniProt O15075). Description: Binding affinity to wild-type human partial length DCAMKL1 (L270 to A662 residues) expressed in mammalian expression system assessed as remaining unbound target protein level at 1000 nM by Kinomescan method relative to control.
Test [13] relates to Hepatocyte growth factor receptor (Homo sapiens), P08581 [Y1235D]. Description: Binding affinity to human partial length MET Y1235D mutant (D1010 to S1367 residues) expressed in bacterial expression system assessed as remaining unbound target protein level at 1000 nM by Kinomescan method relative to control. The procedure, abridged:
as §1

Test [14] has as its target Insulin-like growth factor 1 receptor (Homo sapiens) (UniProt P08069). Description: Binding affinity to wild-type human partial length IGF1R (L972 to D1294 residues) expressed in bacterial expression system assessed as remaining unbound target protein level at 1000 nM by Kinomescan method relative to control.
Test [15] concerns the target Mitogen-activated protein kinase kinase kinase kinase 5 (Homo sapiens) (UniProt Q9Y4K4). Description: Binding affinity to wild-type human partial length MAP4K5 (M1 to P297 residues) expressed in bacterial expression system assessed as remaining unbound target protein level at 1000 nM by Kinomescan method relative to control. In a few lines: as §2
The target in test [16] is Cyclin-dependent kinase 11B (Homo sapiens, UniProt P21127). Description: Binding affinity to wild-type human partial length CDK11 (M1 to N360 residues) expressed in bacterial expression system assessed as […] at 1000 nM after 1 hr by Kinomescan method relative to control.
The target in test [17] is Serine/threonine-protein kinase D3 (Homo sapiens) (UniProt O94806). Description: Binding affinity to wild-type human partial length PRKD3 (S543 to E863 residues) expressed in bacterial expression system assessed as remaining unbound target protein level at 1000 nM by Kinomescan method relative to control.
The subject of test [18] is Phosphatidylinositol 4,5-bisphosphate 3-kinase catalytic subunit alpha isoform (Homo sapiens), P42336 [H1047L]. The test is described as follows: Binding affinity to human partial length PIK3CA H1047L mutant (R108 to N1068 residues) expressed in mammalian expression system assessed as remaining unbound target protein level at 1000 nM by Kinomescan method relative to control. The procedure, abridged: as §1

For test [19], the target named is Calcium/calmodulin-dependent protein kinase type IV (Homo sapiens) (UniProt Q16566). The test is described as follows: Binding affinity to wild-type human partial length CAMK4 (A22 to A322 residues) expressed in bacterial expression system assessed as remaining unbound target protein level at 1000 nM by Kinomescan method relative to control. The procedure, abridged:
as §3

Test [20] addresses Ephrin type-B receptor 3 (Homo sapiens) (UniProt P54753). Description: Binding affinity to wild-type human partial length EPHB3 (Q599 to T928 residues) expressed in bacterial expression system assessed as remaining unbound target protein level at 1000 nM by Kinomescan method relative to control.

Phosphatidylinositol 4,5-bisphosphate 3-kinase catalytic subunit alpha isoform (Homo sapiens), P42336 [H1047L], sequence (P42336 whole entry H1047L, the tested form may be a part, canonical isoform): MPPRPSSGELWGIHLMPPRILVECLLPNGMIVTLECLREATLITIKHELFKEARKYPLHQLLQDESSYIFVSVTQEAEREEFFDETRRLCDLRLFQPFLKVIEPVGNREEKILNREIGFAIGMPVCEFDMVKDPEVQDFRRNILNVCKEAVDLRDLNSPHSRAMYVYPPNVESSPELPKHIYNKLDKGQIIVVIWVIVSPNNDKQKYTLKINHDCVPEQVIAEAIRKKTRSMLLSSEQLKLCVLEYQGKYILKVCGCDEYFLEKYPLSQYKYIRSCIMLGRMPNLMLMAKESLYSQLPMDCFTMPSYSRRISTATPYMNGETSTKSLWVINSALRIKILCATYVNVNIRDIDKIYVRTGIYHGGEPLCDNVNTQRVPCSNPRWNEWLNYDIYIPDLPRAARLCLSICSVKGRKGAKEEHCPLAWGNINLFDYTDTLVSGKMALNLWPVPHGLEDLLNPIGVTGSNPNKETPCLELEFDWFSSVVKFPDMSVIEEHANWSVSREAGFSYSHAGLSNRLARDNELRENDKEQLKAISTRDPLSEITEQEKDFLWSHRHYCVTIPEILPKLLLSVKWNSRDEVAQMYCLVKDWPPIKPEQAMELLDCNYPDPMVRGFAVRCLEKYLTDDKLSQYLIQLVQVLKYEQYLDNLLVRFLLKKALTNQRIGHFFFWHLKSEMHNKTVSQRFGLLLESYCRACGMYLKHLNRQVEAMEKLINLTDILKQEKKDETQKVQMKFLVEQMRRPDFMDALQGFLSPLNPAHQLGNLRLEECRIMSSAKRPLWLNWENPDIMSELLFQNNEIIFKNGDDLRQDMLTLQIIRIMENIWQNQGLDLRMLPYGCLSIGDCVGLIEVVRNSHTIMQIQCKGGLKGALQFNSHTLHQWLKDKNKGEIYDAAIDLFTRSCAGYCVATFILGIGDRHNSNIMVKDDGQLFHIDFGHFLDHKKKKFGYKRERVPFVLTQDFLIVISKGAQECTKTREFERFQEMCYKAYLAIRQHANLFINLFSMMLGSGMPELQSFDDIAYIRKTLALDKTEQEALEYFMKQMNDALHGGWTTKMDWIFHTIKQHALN
Non-receptor tyrosine-protein kinase TYK2 (Homo sapiens), sequence (P29597 whole entry, the tested form may be a part): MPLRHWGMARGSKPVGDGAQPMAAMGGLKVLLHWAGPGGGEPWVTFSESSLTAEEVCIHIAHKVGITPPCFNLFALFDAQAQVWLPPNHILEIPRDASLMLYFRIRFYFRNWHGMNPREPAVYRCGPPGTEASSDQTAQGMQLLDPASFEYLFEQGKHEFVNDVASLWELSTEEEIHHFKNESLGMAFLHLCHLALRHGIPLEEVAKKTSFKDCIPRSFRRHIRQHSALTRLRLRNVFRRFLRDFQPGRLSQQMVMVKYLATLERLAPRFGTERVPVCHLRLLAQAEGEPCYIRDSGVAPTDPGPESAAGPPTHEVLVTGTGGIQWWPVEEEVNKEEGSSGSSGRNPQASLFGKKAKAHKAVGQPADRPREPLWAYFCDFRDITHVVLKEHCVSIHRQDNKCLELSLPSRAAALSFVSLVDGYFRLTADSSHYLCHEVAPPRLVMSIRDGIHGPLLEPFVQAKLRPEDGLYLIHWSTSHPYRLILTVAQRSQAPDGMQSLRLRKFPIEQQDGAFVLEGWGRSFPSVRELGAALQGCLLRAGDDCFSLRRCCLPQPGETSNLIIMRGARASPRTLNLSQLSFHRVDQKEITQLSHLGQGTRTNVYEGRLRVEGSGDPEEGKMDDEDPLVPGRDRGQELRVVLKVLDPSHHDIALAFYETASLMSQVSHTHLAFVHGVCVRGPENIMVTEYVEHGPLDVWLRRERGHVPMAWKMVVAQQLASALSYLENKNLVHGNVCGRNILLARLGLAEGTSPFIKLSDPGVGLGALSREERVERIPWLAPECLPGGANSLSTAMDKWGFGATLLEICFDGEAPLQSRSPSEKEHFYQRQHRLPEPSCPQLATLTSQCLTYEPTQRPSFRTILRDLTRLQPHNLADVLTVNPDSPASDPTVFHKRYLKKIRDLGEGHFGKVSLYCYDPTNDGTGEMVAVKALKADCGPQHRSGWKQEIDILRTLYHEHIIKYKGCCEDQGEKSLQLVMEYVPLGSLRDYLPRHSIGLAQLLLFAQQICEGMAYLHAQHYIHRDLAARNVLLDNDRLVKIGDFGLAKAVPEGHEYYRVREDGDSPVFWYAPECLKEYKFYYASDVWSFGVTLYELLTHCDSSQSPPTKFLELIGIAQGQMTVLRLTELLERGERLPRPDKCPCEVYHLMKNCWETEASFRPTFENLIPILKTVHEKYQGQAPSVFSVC
Ribosomal protein S6 kinase alpha-3 (Homo sapiens), sequence (P51812 whole entry, the tested form may be a part): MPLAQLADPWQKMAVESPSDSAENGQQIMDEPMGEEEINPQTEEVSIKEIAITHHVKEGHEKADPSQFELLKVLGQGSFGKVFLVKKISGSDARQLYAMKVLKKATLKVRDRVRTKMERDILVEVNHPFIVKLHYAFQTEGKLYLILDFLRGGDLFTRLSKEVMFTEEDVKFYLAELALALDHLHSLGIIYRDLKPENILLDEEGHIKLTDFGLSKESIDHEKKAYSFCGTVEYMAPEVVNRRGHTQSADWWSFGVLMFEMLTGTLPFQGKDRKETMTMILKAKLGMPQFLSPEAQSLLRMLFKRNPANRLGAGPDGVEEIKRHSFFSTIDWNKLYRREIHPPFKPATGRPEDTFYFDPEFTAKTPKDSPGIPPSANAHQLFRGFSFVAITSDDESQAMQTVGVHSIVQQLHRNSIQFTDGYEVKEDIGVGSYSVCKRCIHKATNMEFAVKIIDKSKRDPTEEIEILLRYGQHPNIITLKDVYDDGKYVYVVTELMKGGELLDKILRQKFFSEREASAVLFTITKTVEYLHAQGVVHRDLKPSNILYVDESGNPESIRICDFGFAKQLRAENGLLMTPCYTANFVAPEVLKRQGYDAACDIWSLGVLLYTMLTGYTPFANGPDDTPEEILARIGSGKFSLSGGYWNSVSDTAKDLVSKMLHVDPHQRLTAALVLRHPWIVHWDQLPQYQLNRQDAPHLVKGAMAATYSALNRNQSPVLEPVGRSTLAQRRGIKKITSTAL

Regarding `COCCN[C@H]1CC[C@H](Nc2cc(-c3csc(NCC4(C#N)CCOCC4)n3)c(Cl)cn2)CC1`, in the test filed under Homo sapiens, the Ratio IC50 is more than 1000. Also, the Activity turned out to be 85% in test [1]; 100% in test [2]; 99% in [3]; 80% in test [4]; 90% in test [5]; 98% in test [6]. In addition, the Activity was 53% in [7]; 66% in test [8]; 23% in [9]; 96% in [10]; 94% in test [11]; 100% in [12]. Moreover, the Activity stood at 96% in test [13]; 92% in test [14]; 95% in test [15]; 100% in [16]; 89% in test [17]; 100% in [18]. Besides, the Activity in test [19] and in [20] was 100% each time.
